Assay results pooled from the literature.
Each line is one published result; the experiments were not run side by side.
Observed: cell growth or viability

COc1cccc(Oc2ccccc2NC(=O)CNC(=O)c2cccc3ccccc23)c1
GI50 (SF-295; SRB; 48 h): 112 nM

FC(F)(F)c1ccc(C(c2c[nH]c3ccccc23)c2c[nH]c3ccccc23)cc1
inhibition (DU-145; MTT; 100 µM, 48 h): 95%

CC(=O)O[C@@]12CO[C@@H]1C[C@H](O)[C@@]1(C)C(=O)[C@H](O)C3=C(C)[C@@H](OC(=O)[C@H](O)[C@@H](NC(=O)OC(C)(C)C)c4ccccc4)C[C@@](O)([C@@H](OC(=O)c4ccccc4)[C@H]21)C3(C)C
inhibition (LNCaP; trypan blue; 3 nM, 72 h): > 65%

COc1cc(Nc2nccc(-c3cnn4nc(OC)ccc34)n2)cc(C(F)(F)F)c1
IC50 (MOLT-4; ATP luminescence): 270 nM

COc1cc2c(cc1O)CCN(Cc1cccc(O)c1)C2
GI50 (DU-145; WST-1; 96 h): > 100000 nM

O=C(O)/C=C/c1ccc(C(c2c[nH]c3ccccc23)c2c[nH]c3ccccc23)s1
inhibition (DU-145; MTT; 100 µM, 48 h): 55%

COc1ccc(-c2ccc(-c3ccc(C(=N)N)nc3)s2)cc1
GI50 (SF-295; SRB): 1710 nM

COc1ccc(CN2CCc3cc(OS(N)(=O)=O)c(OC)cc3C2)cc1
GI50 (DU-145; WST-1; 96 h): 57200 nM

Cn1cc(C(c2ccc(C(=O)O)cc2)c2cn(C)c3ccccc23)c2ccccc21
inhibition (LNCaP; MTT; 100 µM, 48 h): 95%

COc1cc2c(cc1O)CCN(Cc1cccc([N+](=O)[O-])c1)C2
GI50 (DU-145; WST-1; 96 h): > 100000 nM

COc1ccc(-c2ccc(-c3ccc(C(=N)N)nc3)s2)cc1Cl
GI50 (BT-549; SRB): 1720 nM

CC(C)C[C@H](NC(=O)[C@H](Cc1ccccc1)NC(=O)c1cnccn1)B(O)O
IC50 (MOLT-4; ATP luminescence): 3.7 nM

COc1cc2c(cc1OS(N)(=O)=O)CCN(Cc1cccc(C)c1)C2
GI50 (DU-145; WST-1; 96 h): 41700 nM

CC(C)n1cc(C(c2ccc(/C=C/C(=O)O)s2)c2cn(C(C)C)c3ccccc23)c2ccccc21
inhibition (DU-145; MTT; 100 µM, 48 h): 94%

COc1cc2c(cc1O)CCN(Cc1cccc(OC(F)(F)F)c1)C2
GI50 (DU-145; WST-1; 96 h): 55000 nM

O=C(O)c1ccc(C(c2c[nH]c3ccccc23)c2c[nH]c3ccccc23)cc1
inhibition (LNCaP; MTT; 100 µM, 48 h): 100%
